Assay outcomes (PubChem BioAssay)
Redox H2O2 prof: compounds producing H2O2 with reducing agent – biochemical, NIH compound library profiling, artefact control for MLSCN library redox annotation, primary screen | 0.03% of 200,000 active | activation, % at 10 µM | AID 878 | DTT-dependent redox cycling H2O2, phenol red/HRP absorbance; 100% = 100 µM peroxide control, 0% = buffer;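 active = activation of at least 50% relative to the plate's high and low controls in the primary single-dose screen; inactive = activation below 50%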;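 note: compound incubated with DTT at 0.8 mM final as the reducing agent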
T cruzi repl: blocks replication of Trypanosoma cruzi. T. cruzi beta-gal in NIH3T3, luminescence, 90 h. inhibition, % (test concentration not listed). 1.4% of 300,000 active. AID 1885;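 active = mean inhibition across valid replicates above about 55%, limit read from the data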;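 note: signal also drops with host cell toxicity which is not excluded here; higher percent means less beta-gal luminescence so fewer parasites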
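Material: NIH/3T3 host cells with β-galactosidase reporter T. cruzi; Input: 5,000 host fibroblasts per well; Medium: DMEM, 2% fetal bovine serum; Compound: 50 nL DMSO compound solution per well; Schedule: 3 h host attachment, then at least 90 h co-culture; Detection: luminescent β-galactosidase signal after 60 min lysis.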
MPTP inh: inhibitors of mitochondrial permeability transition pore; AID 602449; 1.4% of 360,000 active; inhibition, % at 10 µM; isolated mouse mitochondria, Ca2+ swelling absorbance, 30 min;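 active = inhibition of 50% or more, scaled per plate between neutral and stimulator controls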
Hep lipid drop: modulators of hepatic lipid droplet formation; 0.4% of 240,000 active; inhibition, % at 6.5 µM; AID 1656; AML12 mouse hepatocytes, oleate lipid droplets, BODIPY imaging;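 active = lipid droplet intensity inhibited by at least 50%, with more than 500 cells counted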
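Assay system: AML12 hepatocytes (mouse); Probe or stimulus: oleic acid at 100 µM to induce lipid droplet formation; Dosing: compound at 6.5 µM only; Schedule: compound with oleate, overnight; Detection: fluorescence imaging, 20x objective, two fields per well; Measure: % inhibition of lipid droplet signal.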
Lmaj promast: Leishmania major promastigote growth inhibition. inhibition, % at 10 µM. 9% of 200,000 active. Leishmania major promastigotes, resazurin fluorescence viability; in the data active = inhibition above about 50%;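 note: promastigotes grown with compound for 44 hours at 28 °C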
Each line names hits and unclear results; the compound was inactive in the other large screens. This is one part of a sample in which hits are shown more often than they occur.

COc1ccc(OCCCN2CCCCCC2)cc1	Lmaj promast 99
O=C1C2CC=CCC2C(=O)N1c1ccc(NCCc2cccc(F)c2)c([N+](=O)[O-])c1 (centres undefined)	Lmaj promast 61
CN1CCN(CC(=O)N/N=C/c2ccc(F)c(F)c2)CC1	none
CC(=O)c1ccc2c(c1)N(CCCN1CCC(CCO)CC1)c1ccccc1S2	none (no result: Redox H2O2 prof, T cruzi repl, Hep lipid drop, Lmaj promast)
COc1ccc(C(C)NS(=O)(=O)Cc2ccccc2)cc1 (centres undefined)	none (no result: Redox H2O2 prof, Lmaj promast)
COc1ccc(CCN2C(=S)N(C)C(=O)C2CC(=O)Nc2ccc(OC)cc2)cc1 (centres undefined)	none
COc1cccc(O)c1CN1CCCC(C(=O)c2cccc(C(F)(F)F)c2)C1 (centres undefined)	none
COc1ccc(CCNC(=O)CN(c2ccccc2OC)S(=O)(=O)c2ccc(C)cc2)cc1	T cruzi repl 60 (no result: Redox H2O2 prof, Lmaj promast)
Cc1ccc(C(=O)Nc2nc(-c3ccco3)c(-c3ccco3)s2)o1	none (no result: Redox H2O2 prof, T cruzi repl, Hep lipid drop, Lmaj promast)
COc1cccc(-c2ccc(NC(=O)C3CCCN(Cc4cccc(C)n4)C3)cc2)c1 (centres undefined)	none (no result: Redox H2O2 prof, T cruzi repl, Hep lipid drop, Lmaj promast)
COCCCNCCCCOc1ccccc1-c1ccccc1	Lmaj promast 97.7
Cc1nc(SCc2cccc(F)c2)c2oc3ccccc3c2n1	none (no result: Redox H2O2 prof, Lmaj promast)
CCOC(=O)C1(Cc2ccccc2C(F)(F)F)CCN(C2CCCC2)CC1	Lmaj promast 80 (no result: T cruzi repl)
Cc1ccc(C)c(NC(=S)c2ccc3ccccc3n2)c1	Hep lipid drop 56
COc1ccccc1NC(=O)CN1CCN(C2c3ccccc3-c3ccccc32)CC1	Lmaj promast 58 (no result: Hep lipid drop)
NS(=O)(=O)c1ccc(CNC(=O)C2CCCN2C(=O)c2cccs2)cc1 (centres undefined)	none (no result: Redox H2O2 prof, T cruzi repl, Hep lipid drop, Lmaj promast)
O=C(NCc1ccco1)c1ccc(S(=O)(=O)N2CCCc3ccccc32)cc1	Lmaj promast 64
C=C(C)CN=C1NN=C(c2cc(C)n(-c3ccc(C)cc3)c2C)CS1	Lmaj promast 91.1
S=C(Nc1ccc(Cl)cc1)N(CCCN1CCOCC1)Cc1cccs1	none
CCOc1ccc2nc(SCC(=O)N3CCCCCC3)c(C#N)cc2c1	Lmaj promast 64
CCN(CC)S(=O)(=O)c1ccc(N2CCCC2)c(C(=O)Nc2ccc(OC)c(Cl)c2)c1	Lmaj promast 91.0
CCc1nc2ccc(C(=O)NCCC(C)C)cn2c1N(CC)CCN(C)C	none (no result: Redox H2O2 prof, T cruzi repl, Hep lipid drop, Lmaj promast)
c1csc(-c2nn3cnnc3c3ccccc23)c1	none
O=S1(=O)N[C@H](Cc2ccccc2)COc2cc(N3CC[C@H](O)C3)ccc21	none (no result: Redox H2O2 prof, T cruzi repl, Hep lipid drop, Lmaj promast)
O=C1/C(=C/c2c[nH]c3ccccc23)CCC/C1=C\c1c[nH]c2ccccc12	Lmaj promast 84.1
Cc1ccc(S(=O)(=O)N2CCCCC2)cc1NC(=O)C1CC(=O)N(Cc2ccccc2)C1 (centres undefined)	Lmaj promast 52.9
COC(=O)c1ccc(CSc2nc3c(cnn3-c3ccc(C)cc3)c(=O)[nH]2)o1	none
CC12CCC(C(=O)N(Cc3ccccc3)Cc3ccccc3)(OC1=O)C2(C)C (centres undefined)	Lmaj promast 71.5 (no result: Hep lipid drop)
CCOc1ccc2c(c1)C(c1ccc(C)cc1)=NNC(c1ccc(OC)cc1)=N2	none
COCCNCCOc1ccccc1-c1ccccc1	Lmaj promast 85.3
Cc1ccc(NC(=O)C[n+]2cc(-c3ccc(C)cc3)n3c2CCC3)cc1	none (no result: Redox H2O2 prof, T cruzi repl, Lmaj promast)
NS(=O)(=O)c1cccc(NC(=O)CSc2nnc(C3CC3)n2Cc2ccccc2)c1	none (no result: Redox H2O2 prof, Lmaj promast)
CN(CC(O)Cn1c2ccccc2c2ccccc21)S(C)(=O)=O (centres undefined)	none (no result: T cruzi repl)
COC(=O)CC1=C(C(=O)OC)[C@@H](c2ccccc2[N+](=O)[O-])C(C#N)=C(N)O1	none (no result: Redox H2O2 prof, Lmaj promast)
CCCN1C2=C(C(=O)CC(C)(C)C2)C(c2ccc(F)cc2)C2=C1c1ccccc1C2=O (centres undefined)	Lmaj promast 72
CC/C(=C/c1sc2ccccc2[n+]1CC)SC	Lmaj promast 91.5
CCOc1ccc(Nc2cc(C)nc(-n3nc(C)cc3C)n2)cc1	Lmaj promast 90 (no result: Hep lipid drop)
CC(C)[C@H](NC(=O)[C@H](CCCN=C(N)N)NC(=O)NC(Cc1ccccc1)C(=O)O)C(=O)NC(C=O)CCCN=C(N)N (some centres undefined)	Lmaj promast 82
O=c1[nH]c(CN2CCN(C/C=C/c3ccccc3)CC2)nc2cc(Cl)ccc12	T cruzi repl 61
Oc1c(CN2CCCCC2)cc(COCc2ccccc2)c2cccnc12	T cruzi repl 72, Lmaj promast 100 (no result: Hep lipid drop)
